pIC50: −log10 of the molar value. The source made the active and inactive calls.
Tests used:
[1] = target: T1, Serine/threonine-protein kinase ULK1 (Homo sapiens, UniProt O75385); assay: Inhibition of SUMO-tagged ULK1 (unknown origin) kinase domain expressed in KRX cells using [32P]-gamma-ATP and myelin basic protein substrate incubated for 7 mins; type: cell-based
T1 sequence (O75385 whole entry): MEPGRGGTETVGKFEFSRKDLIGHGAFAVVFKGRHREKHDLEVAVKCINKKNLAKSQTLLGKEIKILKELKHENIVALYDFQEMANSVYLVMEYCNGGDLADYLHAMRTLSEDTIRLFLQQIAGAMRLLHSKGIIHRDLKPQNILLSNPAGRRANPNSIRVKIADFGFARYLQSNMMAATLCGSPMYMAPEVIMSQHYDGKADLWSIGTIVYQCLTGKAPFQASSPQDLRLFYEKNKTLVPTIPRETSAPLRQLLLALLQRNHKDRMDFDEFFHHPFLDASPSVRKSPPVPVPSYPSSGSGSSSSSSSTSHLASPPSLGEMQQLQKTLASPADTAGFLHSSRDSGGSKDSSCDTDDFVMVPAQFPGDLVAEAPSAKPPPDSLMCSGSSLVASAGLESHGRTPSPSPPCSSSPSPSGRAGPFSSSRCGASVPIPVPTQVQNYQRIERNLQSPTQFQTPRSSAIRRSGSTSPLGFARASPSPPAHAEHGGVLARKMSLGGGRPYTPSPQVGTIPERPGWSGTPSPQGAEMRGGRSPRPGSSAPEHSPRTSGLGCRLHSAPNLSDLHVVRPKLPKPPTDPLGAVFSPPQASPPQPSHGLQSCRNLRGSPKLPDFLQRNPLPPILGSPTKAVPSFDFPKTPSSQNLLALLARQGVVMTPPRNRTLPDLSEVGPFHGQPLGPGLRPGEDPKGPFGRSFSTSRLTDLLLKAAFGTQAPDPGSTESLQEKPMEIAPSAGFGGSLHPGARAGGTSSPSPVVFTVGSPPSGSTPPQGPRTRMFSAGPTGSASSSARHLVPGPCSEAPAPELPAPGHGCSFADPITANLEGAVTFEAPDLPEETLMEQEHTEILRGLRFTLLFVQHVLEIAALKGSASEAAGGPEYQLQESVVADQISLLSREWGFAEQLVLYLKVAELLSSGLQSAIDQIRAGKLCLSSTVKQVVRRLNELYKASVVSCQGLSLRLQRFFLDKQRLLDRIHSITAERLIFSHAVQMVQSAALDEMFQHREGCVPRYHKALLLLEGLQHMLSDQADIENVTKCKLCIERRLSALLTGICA
Method in brief: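 Enzyme at 5 nM with 50 µM cold ATP, 0.05 µCi/µl 32P-γ-ATP and 20 µM myelin basic protein as substrate. Reactions were spotted onto nitrocellulose, washed three times in 1% phosphoric acid, dried and imaged by phosphorimager. IC50 from curve fitting; duplicate.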

HeLa = assay: Inhibition of autophagy in human HeLa cells assessed as induction of LC3-I protein accumulation at 4 uM incubated for 24 hrs by immunoblotting method; type: functional, cell-based
Method in brief: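 HeLa cells were grown in DMEM with 10% FBS to about 50% confluency, then given 4 µM compound or DMSO for 24 h. Cold-PBS wash, lysis in TBS pH 7.6 with 1% Triton-X, 0.2% SDS and protease/phosphatase inhibitors. Lysates were protein-normalized and immunoblotted for LC3-I/LC3-II, with actin as loading control.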

[2] = target: High affinity nerve growth factor receptor (Homo sapiens) (UniProt P04629); assay: Inhibition of TRKA (unknown origin) at 2 uM by radioactive filter-binding assay
High affinity nerve growth factor receptor (Homo sapiens), sequence (P04629 33-796 limits assumed): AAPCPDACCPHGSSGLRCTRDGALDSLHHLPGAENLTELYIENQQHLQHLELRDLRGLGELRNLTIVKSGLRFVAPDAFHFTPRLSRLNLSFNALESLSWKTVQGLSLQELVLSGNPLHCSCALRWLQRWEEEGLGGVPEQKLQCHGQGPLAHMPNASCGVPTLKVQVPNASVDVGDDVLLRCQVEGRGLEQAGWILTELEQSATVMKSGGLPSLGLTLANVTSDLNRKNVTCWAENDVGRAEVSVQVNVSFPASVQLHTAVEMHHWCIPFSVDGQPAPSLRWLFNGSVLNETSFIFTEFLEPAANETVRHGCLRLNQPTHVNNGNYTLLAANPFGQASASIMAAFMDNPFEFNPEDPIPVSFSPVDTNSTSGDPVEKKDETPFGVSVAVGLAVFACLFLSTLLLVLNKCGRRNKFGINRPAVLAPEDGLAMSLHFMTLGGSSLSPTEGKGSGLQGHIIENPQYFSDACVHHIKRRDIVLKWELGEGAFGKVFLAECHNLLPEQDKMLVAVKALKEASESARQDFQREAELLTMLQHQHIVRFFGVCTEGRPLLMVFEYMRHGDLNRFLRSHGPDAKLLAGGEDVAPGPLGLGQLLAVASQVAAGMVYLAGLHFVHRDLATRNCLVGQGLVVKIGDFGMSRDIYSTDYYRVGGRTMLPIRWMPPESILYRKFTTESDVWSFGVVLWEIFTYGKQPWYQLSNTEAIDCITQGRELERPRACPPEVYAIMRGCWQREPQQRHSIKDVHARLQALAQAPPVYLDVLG
Method in brief: (§1)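 Panel profiling of one compound against 50 kinases, carried out in duplicate at the International Centre for Protein Kinase Profiling. Radioactive filter-binding format.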

[3] = target: Interleukin-1 receptor-associated kinase 4 (Homo sapiens) (UniProt Q9NWZ3); assay: Inhibition of IRAK4 (unknown origin) at 2 uM by radioactive filter-binding assay; method in brief: as §1
[4] = target: Tyrosine-protein kinase JAK2 (Homo sapiens) (UniProt O60674); assay: Inhibition of JAK2 (unknown origin) at 2 uM by radioactive filter-binding assay; method in brief: as §1
[5] = target: Ribosomal protein S6 kinase alpha-1 (Homo sapiens) (UniProt Q15418); assay: Inhibition of RSK1 (unknown origin) at 2 uM by radioactive filter-binding assay; method in brief: as §1
Ribosomal protein S6 kinase alpha-1 (Homo sapiens), sequence (Q15418 whole entry): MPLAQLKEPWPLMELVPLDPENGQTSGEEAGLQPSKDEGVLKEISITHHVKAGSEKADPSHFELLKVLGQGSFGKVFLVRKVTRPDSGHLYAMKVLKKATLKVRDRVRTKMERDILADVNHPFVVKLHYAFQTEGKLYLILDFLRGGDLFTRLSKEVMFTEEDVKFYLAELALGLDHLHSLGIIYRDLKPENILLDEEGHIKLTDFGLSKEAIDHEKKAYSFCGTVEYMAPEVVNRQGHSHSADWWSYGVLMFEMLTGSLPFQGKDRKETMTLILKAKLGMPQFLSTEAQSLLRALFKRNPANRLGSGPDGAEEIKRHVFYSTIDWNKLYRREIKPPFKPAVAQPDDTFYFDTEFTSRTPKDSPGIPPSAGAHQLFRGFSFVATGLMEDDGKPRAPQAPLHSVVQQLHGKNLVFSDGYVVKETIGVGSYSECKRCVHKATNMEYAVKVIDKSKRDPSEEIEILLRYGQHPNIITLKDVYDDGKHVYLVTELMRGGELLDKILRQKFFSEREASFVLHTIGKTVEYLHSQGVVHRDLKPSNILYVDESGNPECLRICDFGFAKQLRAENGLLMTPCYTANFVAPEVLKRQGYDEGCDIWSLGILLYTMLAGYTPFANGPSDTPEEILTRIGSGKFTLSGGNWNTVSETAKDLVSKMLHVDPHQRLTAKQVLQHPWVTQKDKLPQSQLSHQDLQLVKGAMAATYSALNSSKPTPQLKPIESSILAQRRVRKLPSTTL

[6] = target: Dual specificity mitogen-activated protein kinase kinase 1 (Homo sapiens) (UniProt Q02750); assay: Inhibition of MKK1 (unknown origin) at 2 uM by radioactive filter-binding assay; method in brief: as §1
Dual specificity mitogen-activated protein kinase kinase 1 (Homo sapiens), sequence (Q02750 whole entry): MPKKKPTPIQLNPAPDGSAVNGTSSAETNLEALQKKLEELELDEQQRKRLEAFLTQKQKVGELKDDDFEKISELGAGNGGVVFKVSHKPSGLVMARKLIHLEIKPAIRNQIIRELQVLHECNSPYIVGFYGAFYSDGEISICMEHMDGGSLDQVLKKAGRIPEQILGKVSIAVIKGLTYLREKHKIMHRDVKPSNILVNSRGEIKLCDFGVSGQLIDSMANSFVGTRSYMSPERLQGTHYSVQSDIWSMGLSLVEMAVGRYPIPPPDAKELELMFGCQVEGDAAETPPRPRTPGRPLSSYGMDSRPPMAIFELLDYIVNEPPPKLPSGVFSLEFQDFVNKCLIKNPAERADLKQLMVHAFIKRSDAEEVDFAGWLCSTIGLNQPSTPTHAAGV

[7] = target: Mitogen-activated protein kinase kinase kinase 11 (Homo sapiens) (UniProt Q16584); assay: Inhibition of MLK3 (unknown origin) at 2 uM by radioactive filter-binding assay; method in brief: as §1
[8] = target: Calcium/calmodulin-dependent protein kinase type 1 (Homo sapiens) (UniProt Q14012); assay: Inhibition of CAMK1 (unknown origin) at 250 nM by radioactive filter-binding assay; method in brief: as §1
[9] = target: SRSF protein kinase 1 (Homo sapiens) (UniProt Q96SB4); assay: Inhibition of SRPK1 (unknown origin) at 250 nM by radioactive filter-binding assay; method in brief: as §1
[10] = target: Glycogen synthase kinase-3 beta (Homo sapiens) (UniProt P49841); assay: Inhibition of GSK3beta (unknown origin) at 250 nM by radioactive filter-binding assay; method in brief: as §1
[11] = target: Tyrosine-protein kinase SYK (Homo sapiens) (UniProt P43405); assay: Inhibition of SYK (unknown origin) at 250 nM by radioactive filter-binding assay; method in brief: as §1
[12] = target: Serine/threonine-protein kinase PAK 4 (Homo sapiens) (UniProt O96013); assay: Inhibition of PAK4 (unknown origin) at 250 nM by radioactive filter-binding assay; method in brief: as §1
Serine/threonine-protein kinase PAK 4 (Homo sapiens), sequence (O96013 whole entry, looked up): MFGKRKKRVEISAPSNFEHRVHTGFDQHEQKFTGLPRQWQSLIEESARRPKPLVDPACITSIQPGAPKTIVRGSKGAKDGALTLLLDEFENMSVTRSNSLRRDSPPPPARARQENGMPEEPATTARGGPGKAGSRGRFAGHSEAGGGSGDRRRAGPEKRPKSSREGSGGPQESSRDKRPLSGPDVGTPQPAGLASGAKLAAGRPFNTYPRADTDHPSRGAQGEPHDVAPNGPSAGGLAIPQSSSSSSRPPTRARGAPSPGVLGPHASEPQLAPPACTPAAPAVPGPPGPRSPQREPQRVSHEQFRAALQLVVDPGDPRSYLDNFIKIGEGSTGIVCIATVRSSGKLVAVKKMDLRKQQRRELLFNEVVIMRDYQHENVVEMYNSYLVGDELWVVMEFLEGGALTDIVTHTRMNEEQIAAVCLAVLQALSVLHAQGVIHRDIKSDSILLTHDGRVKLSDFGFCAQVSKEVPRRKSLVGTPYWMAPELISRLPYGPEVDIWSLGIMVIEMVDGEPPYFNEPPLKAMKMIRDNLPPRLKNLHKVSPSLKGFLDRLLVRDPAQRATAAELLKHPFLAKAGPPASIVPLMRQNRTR

[13] = target: Serine/threonine-protein kinase TBK1 (Homo sapiens) (UniProt Q9UHD2); assay: Inhibition of TBK1 (unknown origin) at 250 nM by radioactive filter-binding assay; method in brief: as §1
Serine/threonine-protein kinase TBK1 (Homo sapiens), sequence (Q9UHD2 whole entry): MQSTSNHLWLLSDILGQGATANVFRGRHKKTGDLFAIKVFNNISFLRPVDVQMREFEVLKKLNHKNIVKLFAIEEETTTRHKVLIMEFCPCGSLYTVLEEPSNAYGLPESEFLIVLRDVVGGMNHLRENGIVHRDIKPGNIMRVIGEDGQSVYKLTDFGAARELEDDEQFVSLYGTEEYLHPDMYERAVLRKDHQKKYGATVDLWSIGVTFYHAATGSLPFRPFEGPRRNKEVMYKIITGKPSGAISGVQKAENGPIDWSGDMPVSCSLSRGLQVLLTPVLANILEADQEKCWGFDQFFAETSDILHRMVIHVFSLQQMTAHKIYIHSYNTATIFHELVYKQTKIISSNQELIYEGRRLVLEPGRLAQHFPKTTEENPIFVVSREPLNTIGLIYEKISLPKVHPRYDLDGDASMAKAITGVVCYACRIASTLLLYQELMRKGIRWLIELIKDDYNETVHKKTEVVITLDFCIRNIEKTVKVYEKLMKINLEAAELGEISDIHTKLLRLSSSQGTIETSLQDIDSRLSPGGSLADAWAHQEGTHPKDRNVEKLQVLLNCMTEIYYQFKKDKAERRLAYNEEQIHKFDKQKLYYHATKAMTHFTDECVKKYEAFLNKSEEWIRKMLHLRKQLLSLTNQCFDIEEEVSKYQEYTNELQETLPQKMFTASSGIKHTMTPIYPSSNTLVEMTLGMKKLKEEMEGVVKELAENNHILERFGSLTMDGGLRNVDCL

[14] = target: Insulin-like growth factor 1 receptor (Homo sapiens) (UniProt P08069); assay: Inhibition of IGF1R (unknown origin) at 250 nM by radioactive filter-binding assay; method in brief: as §1
[15] = target: Proto-oncogene tyrosine-protein kinase Src (Homo sapiens) (UniProt P12931); assay: Inhibition of SRC (unknown origin) at 250 nM by radioactive filter-binding assay; method in brief: as §1
Proto-oncogene tyrosine-protein kinase Src (Homo sapiens), sequence (P12931 2-536 limits assumed): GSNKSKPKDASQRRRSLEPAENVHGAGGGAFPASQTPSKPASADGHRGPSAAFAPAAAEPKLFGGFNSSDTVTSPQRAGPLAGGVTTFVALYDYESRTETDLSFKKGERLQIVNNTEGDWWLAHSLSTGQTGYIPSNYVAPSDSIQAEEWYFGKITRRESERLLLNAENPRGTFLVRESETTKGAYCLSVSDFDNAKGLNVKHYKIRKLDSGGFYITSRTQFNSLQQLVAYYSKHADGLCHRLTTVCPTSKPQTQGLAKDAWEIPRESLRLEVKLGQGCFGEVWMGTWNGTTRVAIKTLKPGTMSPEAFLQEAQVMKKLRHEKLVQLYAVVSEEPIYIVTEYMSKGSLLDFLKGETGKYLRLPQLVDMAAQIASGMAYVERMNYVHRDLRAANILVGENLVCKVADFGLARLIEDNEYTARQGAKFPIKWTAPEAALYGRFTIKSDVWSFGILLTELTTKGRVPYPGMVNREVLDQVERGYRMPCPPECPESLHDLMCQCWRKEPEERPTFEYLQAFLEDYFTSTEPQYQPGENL

[16] = target: Casein kinase I isoform delta (Homo sapiens) (UniProt P48730); assay: Inhibition of CK1delta (unknown origin) at 250 nM by radioactive filter-binding assay; method in brief: as §1
[17] = target: Serine/threonine-protein kinase 3 (Homo sapiens) (UniProt Q13188); assay: Inhibition of MST2 (unknown origin) at 250 nM by radioactive filter-binding assay; method in brief: as §1
Serine/threonine-protein kinase 3 (Homo sapiens), sequence (Q13188 whole entry): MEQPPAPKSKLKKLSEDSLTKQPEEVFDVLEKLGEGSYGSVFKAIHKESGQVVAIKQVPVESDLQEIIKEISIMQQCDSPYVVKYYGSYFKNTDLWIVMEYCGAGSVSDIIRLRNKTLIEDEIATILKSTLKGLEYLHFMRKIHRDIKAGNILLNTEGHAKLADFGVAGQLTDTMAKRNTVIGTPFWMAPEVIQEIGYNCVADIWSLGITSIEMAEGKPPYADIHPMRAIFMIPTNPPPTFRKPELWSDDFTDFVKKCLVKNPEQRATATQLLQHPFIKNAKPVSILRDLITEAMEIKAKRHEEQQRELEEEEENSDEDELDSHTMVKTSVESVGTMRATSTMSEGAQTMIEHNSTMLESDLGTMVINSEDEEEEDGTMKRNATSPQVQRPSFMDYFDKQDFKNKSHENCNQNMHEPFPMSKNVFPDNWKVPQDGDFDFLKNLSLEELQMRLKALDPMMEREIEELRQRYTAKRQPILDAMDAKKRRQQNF

[18] = target: Vascular endothelial growth factor receptor (Homo sapiens) (UniProt P17948+P35916+P35968); assay: Inhibition of VEGFR (unknown origin) at 250 nM by radioactive filter-binding assay; type: protein assay; method in brief: as §1
[19] = target: Tyrosine-protein kinase Lck (Homo sapiens) (UniProt P06239); assay: Inhibition of LCK (unknown origin) at 250 nM by radioactive filter-binding assay; method in brief: as §1
Tyrosine-protein kinase Lck (Homo sapiens), sequence (P06239 2-509 limits assumed): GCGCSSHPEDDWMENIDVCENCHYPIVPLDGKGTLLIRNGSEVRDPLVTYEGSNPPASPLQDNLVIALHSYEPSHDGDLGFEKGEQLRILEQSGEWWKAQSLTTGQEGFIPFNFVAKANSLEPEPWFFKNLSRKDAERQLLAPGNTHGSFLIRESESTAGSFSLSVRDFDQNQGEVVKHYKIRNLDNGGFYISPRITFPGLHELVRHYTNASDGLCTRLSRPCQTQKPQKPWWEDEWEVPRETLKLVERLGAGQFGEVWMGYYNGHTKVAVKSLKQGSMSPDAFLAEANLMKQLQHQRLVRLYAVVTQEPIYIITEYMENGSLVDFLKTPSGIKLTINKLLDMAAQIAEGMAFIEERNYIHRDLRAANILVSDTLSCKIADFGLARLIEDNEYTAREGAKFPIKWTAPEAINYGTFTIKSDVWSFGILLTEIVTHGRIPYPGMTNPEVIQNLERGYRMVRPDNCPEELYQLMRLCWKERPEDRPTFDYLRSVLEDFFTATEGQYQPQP

[20] = target: AMP-activated protein kinase, AMPK (Homo sapiens) (UniProt P54646+O43741+P54619+Q9UGJ0+Q9Y478+Q13131+Q9UGI9); assay: Inhibition of AMPK (unknown origin) at 250 nM by radioactive filter-binding assay; type: protein-complex assay; method in brief: as §1

NCCCNc1nc(Nc2cccc(NC(=O)N3CCCC3)c2)ncc1I
> 80%: inhibition [2] | inhibition [3] | inhibition [4] | inhibition [5] | inhibition [6] | inhibition [7]
active: Activity (HeLa)
6.92: pIC50 [1]

c1ccc2c(Nc3cc(C4CCC4)[nH]n3)nc(Nc3ccc4[nH]cnc4c3)nc2c1
> 80%: inhibition [8] | inhibition [9] | inhibition [10] | inhibition [11] | inhibition [12] | inhibition [13] | inhibition [14] | inhibition [15] | inhibition [16] | inhibition [17] | inhibition [18] | inhibition [19] | inhibition [20]
